The values that follow come from ChEMBL document CHEMBL1287673, “Neo-tanshinlactone inspired synthesis, in vitro evaluation of novel substituted benzocoumarin derivatives as potent anti-breast cancer agents” (Bioorg Med Chem Lett, 2010).

Active and inactive are the calls of the source. The calls are words filed in the database; no cut-off is given here.

The subject of data set [1] is MCF7. Briefly: Anticancer activity against human MCF7 cells expressing estrogen receptor by MTT assay. Format: functional, cell-based. For orientation: Tetrazolium assays rely on reduction of a dye to a coloured formazan, in cell work by metabolically active cells.
Data set [2] has as its system MCF7. As to the kind of experiment: Cytotoxicity against human MCF7 cells expressing estrogen receptor assessed as loss of cell viability at 10 uM after 16 hrs by MTT assay. Format: functional, cell-based. In a few lines:
(§1)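 1 × 10⁵ MCF-7 cells at 70–80% confluence exposed 16 h to increasing compound concentrations; growth inhibition read by MTT as percent (Total/Control); tamoxifen positive control; n = 9.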

Data set [3] in a line: Cytotoxicity activity against Sprague-Dawley rat osteoblast cells at 10 uM by MTT assay. Format: cell-based. In a few lines: (§2)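 Primary osteoblasts, 3 × 10³ cells/well, treated with 10 or 20 µM compound; viability and cell number read by MTT; n = 9.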
For data set [4], the system named is MCF7. As to the kind of experiment: Induction of apoptosis in human MCF7 cells expressing estrogen receptor at 10 uM after 24 hrs using annexin-V FITC and propidium iodide staining by flow cytometry. Format: functional, cell-based. An outline of the steps: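 MCF-7 (5 × 10⁵ cells) at 70–80% confluence held 24 h in DMEM/10% FBS with or without 10 µM compound. Harvested, stained with Annexin-V-FITC and PI, and read by flow cytometry as % apoptotic (Annexin-positive/PI-negative) and necrotic (PI-positive) cells.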
A general note: In flow cytometry, cells or beads pass a laser one at a time.

In data set [5] the test system is MCF7. As to the kind of experiment: Induction of apoptosis in human MCF7 cells expressing estrogen receptor assessed as cytoplasmic condensation at 10 uM after 18 hrs by Hoechst 33342 staining. Format: functional, cell-based. An outline of the steps: (§3)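 MCF-7 at 70–80% confluence given 10 µM compound for 18 h in complete growth medium, then Hoechst 33342 stained and imaged with a ×40 objective. Apoptotic nuclei scored by shape and intensity and normalized to control; tamoxifen positive control.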

The subject of data set [6] is MCF7. Briefly: Induction of apoptosis in human MCF7 cells expressing estrogen receptor assessed as presence of apoptotic body at 10 uM after 18 hrs by Hoechst 33342 staining. Format: functional, cell-based. An outline of the steps: as §3
Data set [7] has as its system MCF7. Briefly: Cell cycle arrest in human MCF7 cells expressing estrogen receptor assessed as accumulation at G1/G0 phase at 10 uM after 24 hrs using propidium iodide staining by flow cytometry. Format: functional, cell-based. In a few lines: (§4)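 MCF-7, 5 × 10⁵ cells/well at 70–80% confluence, serum-starved, then 10 µM compound for 24 h in phenol red-free medium. Cells fixed in 70% ethanol, rehydrated in PBS, and stained with PI (50 µg/ml) plus ribonuclease A (100 µg/ml). Flow cytometry gives % of cells in each cycle phase.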

Data set [8] relates to MCF7. As to the kind of experiment: Induction of apoptosis in human MCF7 cells expressing estrogen receptor assessed as presence of nuclear fragmentation at 10 uM after 18 hrs by Hoechst 33342 staining. Format: functional, cell-based. In a few lines:
as §3

The subject of data set [9] is MCF7. As to the kind of experiment: Induction of apoptosis in human MCF7 cells expressing estrogen receptor assessed as increase in caspase activity at 10 uM after 16 hrs. Format: functional, cell-based. In a few lines: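 1 × 10⁴ MCF-7 cells/well at 70–80% confluence grown 16 h, then 10 µM compound for 16 h. General (homogeneous) caspase activity read fluorometrically, excitation 465 nm, emission 520 nm; compared with negative control.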

In data set [10] the test system is MCF7. As to the kind of experiment: Cytotoxicity against human MCF7 cells expressing estrogen receptor assessed as loss of cell viability after 16 hrs by MTT assay. Format: functional, cell-based. In a few lines:
as §1

A short description of data set [11]: Cytotoxicity activity against Sprague-Dawley rat osteoblast cells at 20 uM by MTT assay. Format: cell-based. An outline of the steps: as §2
Data set [12] relates to MCF7. As to the kind of experiment: Cell cycle arrest in human MCF7 cells expressing estrogen receptor assessed as accumulation at G2 phase at 10 uM after 24 hrs using propidium iodide staining by flow cytometry. Format: functional, cell-based. An outline of the steps: as §4
Data set [13] concerns MCF7. Briefly: Cytotoxicity against human MCF7 cells expressing estrogen receptor assessed as loss of cell viability at 20 uM after 16 hrs by MTT assay. Format: functional, cell-based. An outline of the steps:
as §1

As for `Cc1cc(=O)oc2c3c(ccc12)C(=O)/C(=C\NC(C)(C)C)C=C3/C=C/C(=O)c1ccccc1`, the IC50 in data set [1] is 92 µM.
`CCN/C=C1C=C(/C=C/C(=O)c2ccc(OC)cc2)c2c(ccc3c(C)cc(=O)oc23)C/1=O`: 30 µM corresponded to half-maximal inhibition in data set [1] (IC50).
On the same count and under the same terms, under `Cc1ccc(C(=O)/C=C/C2=CC(=C/NC(C)(C)C)/C(=O)c3ccc4c(C)cc(=O)oc4c32)c(C)c1` stands over 100 µM.
The same measure, in the same setting: under `CCN/C=C1C=C(/C=C/C(=O)c2ccc(C)cc2)c2c(ccc3c(C)cc(=O)oc23)C/1=O` stands over 100 µM; under `COc1ccc(C(=O)/C=C/c2cc(C=O)c(O)c3ccc4c(C)cc(=O)oc4c23)cc1`, over 100 µM; under `CCCCCCCN/C=C1/C=C(C=O)c2c(ccc3c(C)cc(=O)oc23)C1=O`, over 100 µM.
The same measure, in the same setting: under `Cc1ccc(C(=O)/C=C/C2=CC(=C/NC(C)(C)C)/C(=O)c3ccc4c(C)cc(=O)oc4c32)cc1` stands 97 µM; under `Cc1cc(=O)oc2c3c(ccc12)C(=O)/C(=C\NC(C)C)C=C3C=O`, 130 µM; under `Cc1cc(=O)oc2c3c(ccc12)C(=O)/C(=C\NC(C)C)C=C3/C=C/C(=O)c1ccccc1`, over 100 µM.
For `CCCCN/C=C1C=C(/C=C/C(=O)c2ccc(OC)cc2)c2c(ccc3c(C)cc(=O)oc23)C/1=O`, half-maximal inhibition in data set [1] (IC50) required 92 µM.
Same read-out and setting: under `CCCCN/C=C1C=C(/C=C/C(=O)c2ccc(C)cc2)c2c(ccc3c(C)cc(=O)oc23)C/1=O` stands over 100 µM; under `CCN/C=C1C=C(/C=C/C(=O)c2ccc(C)cc2C)c2c(ccc3c(C)cc(=O)oc23)C/1=O`, over 100 µM; under `Cc1cc(=O)oc2c1ccc1c(O)cccc12`, over 100 µM.
As for `CN/C=C1/C=C(C=O)c2c(ccc3c(C)cc(=O)oc23)C1=O`, the Activity result is “Toxic” in [2], “Non-toxic” in [3], “Dose-dependent effect” in data set [10] and “Non-toxic” in data set [11]. For the same compound, the outcome in [4], in data set [5], in [6], in [7], in [8] and in [9] was Active. The same compound showed an IC50 in data set [1] of 3.8 µM.
For `CCN/C=C1C=C(/C=C/C(=O)c2ccccc2)c2c(ccc3c(C)cc(=O)oc23)C/1=O`, the IC50 in [1] was determined as 87 µM.
On the same count and under the same terms, under `COc1ccc(C(=O)/C=C/C2=CC(=C/NC(C)(C)C)/C(=O)c3ccc4c(C)cc(=O)oc4c32)cc1` stands over 100 µM.
Compound `CCN/C=C1C=C(/C=C/C(=O)c2ccc(O)cc2)c2c(ccc3c(C)cc(=O)oc23)C/1=O` registered a 50% inhibitory concentration (IC50) in [1] of 85 µM.
In [1], `Cc1ccc(C(=O)/C=C/c2cc(C=O)c(O)c3ccc4c(C)cc(=O)oc4c23)c(C)c1` showed an IC50 of over 100 µM.
Still for that read-out and setting: under `Cc1cc(=O)oc2c3c(ccc12)C(=O)/C(=C\NCCN1CCOCC1)C=C3C=O` stands over 100 µM; under `Cc1ccc(C(=O)/C=C/C2=CC(=C/NC(C)C)/C(=O)c3ccc4c(C)cc(=O)oc4c32)cc1`, 21 µM; under `Cc1cc(=O)oc2c1ccc1c(O)c(C=O)cc(/C=C/C(=O)c3ccccc3)c12`, over 100 µM.
On the same count and under the same terms, under `CCN/C=C1/C=C(C=O)c2c(ccc3c(C)cc(=O)oc23)C1=O` stands over 100 µM; under `Cc1ccc(C(=O)/C=C/C2=CC(=C/NC(C)C)/C(=O)c3ccc4c(C)cc(=O)oc4c32)c(C)c1`, 35 µM.
In data set [1], `Cc1cc(=O)oc2c1ccc1c(O)c(C=O)cc(C=O)c12` returned a half-inhibitory concentration (IC50) of over 100 µM.
`Cc1cc(=O)oc2c3c(ccc12)C(=O)/C(=C\NC(C)(C)C)C=C3/C=C/C(=O)c1ccc(O)cc1` showed an IC50 in [1] of over 100 µM.
Still for that read-out and setting: the same measure for `Cc1ccc(C(=O)/C=C/c2cc(C=O)c(O)c3ccc4c(C)cc(=O)oc4c23)cc1`: over 100 µM; for `Cc1cc(=O)oc2c1ccc1c(O)c(C=O)cc(/C=C/C(=O)c3ccc(O)cc3)c12`: over 100 µM; for `CC/C(=C(\c1ccccc1)c1ccc(OCCN(C)C)cc1)c1ccccc1` [TAMOXIFEN]: 11.8 µM.
On the same count and under the same terms, the same measure for `COc1ccc(C(=O)/C=C/C2=CC(=C/NC(C)C)/C(=O)c3ccc4c(C)cc(=O)oc4c32)cc1`: over 100 µM.
The same measure, in the same setting: the same measure for `Cc1cc(=O)oc2c3c(ccc12)C(=O)/C(=C\NC(C)C)C=C3/C=C/C(=O)c1ccc(O)cc1`: 32 µM.
On to `CCCCN/C=C1C=C(/C=C/C(=O)c2ccc(C)cc2C)c2c(ccc3c(C)cc(=O)oc23)C/1=O`, for which, in [1], the IC50 is over 100 µM.
Compound `Cc1cc(=O)oc2c3c(ccc12)C(=O)/C(=C\NC(C)(C)C)C=C3C=O` returned a half-maximal inhibitory concentration (IC50) in [1] of 20 µM.
On to `CCCCN/C=C1/C=C(C=O)c2c(ccc3c(C)cc(=O)oc23)C1=O`, for which the Activity result in data set [3] is “Non-toxic”; in [10], “Dose-dependent effect”; in [11], “Non-toxic”. Moreover, the outcome in [5], in [6], in [8], in data set [9] and in data set [12] was Active. In [1], this compound registered a 50% inhibitory concentration (IC50) of 6.5 µM.
For the compound `CCCCN/C=C1C=C(/C=C/C(=O)c2ccc(O)cc2)c2c(ccc3c(C)cc(=O)oc23)C/1=O`, half-maximal inhibition in [1] (IC50) required 40 µM.
`CCCN/C=C1/C=C(C=O)c2c(ccc3c(C)cc(=O)oc23)C1=O`: the Activity result is “Non-toxic” in [3], “Toxic” in data set [13], “Dose-dependent effect” in [10] and “Non-toxic” in [11]. Further, the result in data set [5], in data set [6], in data set [7], in data set [8] and in data set [9] was Active. In addition, the IC50 in data set [1] stood at 7.9 µM.
In data set [1], `CCCCN/C=C1C=C(/C=C/C(=O)c2ccccc2)c2c(ccc3c(C)cc(=O)oc23)C/1=O` registered an IC50 of 100 µM.

What is called IC50 is the point on the concentration scale where inhibition reaches its midpoint. A higher IC50 goes with lower potency.
